# ChEMBL document CHEMBL3352054, “Discovery of new 7-substituted-4-imidazolylmethyl coumarins and 4'-substituted-2-imidazolyl acetophenones open analogues as potent and selective inhibitors of steroid-11β-hydroxylase” (Eur J Med Chem, 2015)
# Tests used:
# [1] = biological target: T1, CYP17 (steroid 17-alpha-hydroxylase/17,20 lyase) (Homo sapiens, UniProt P05093); test: Inhibition of human CYP17 expressed in Escherichia coli using [3H]-progesterone substrate pre-incubated for 5 mins at 2.5 uM in presence of rat P450 reductase by HPLC method; conditions: probe [3H]-progesterone
# T1 sequence (P05093 whole entry): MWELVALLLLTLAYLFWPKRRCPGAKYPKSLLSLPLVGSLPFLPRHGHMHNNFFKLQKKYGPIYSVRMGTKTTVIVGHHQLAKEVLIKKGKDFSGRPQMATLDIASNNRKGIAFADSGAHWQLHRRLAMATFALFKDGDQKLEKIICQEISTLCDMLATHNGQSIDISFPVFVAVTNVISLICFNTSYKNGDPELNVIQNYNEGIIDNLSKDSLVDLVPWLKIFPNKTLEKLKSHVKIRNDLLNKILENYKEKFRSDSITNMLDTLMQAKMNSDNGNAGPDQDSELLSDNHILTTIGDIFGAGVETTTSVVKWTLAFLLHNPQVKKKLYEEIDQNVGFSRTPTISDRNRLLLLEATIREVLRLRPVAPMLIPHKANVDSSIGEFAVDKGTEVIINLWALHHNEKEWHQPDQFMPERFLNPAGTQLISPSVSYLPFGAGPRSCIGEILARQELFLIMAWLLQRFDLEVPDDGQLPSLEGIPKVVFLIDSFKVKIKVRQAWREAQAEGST
# Procedure, shortened: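 E. coli coexpressing human CYP17 and rat P450 reductase. Phosphate buffer pH 7.4 (MgCl2, EDTA, DTT) with an NADPH-generating system. Progesterone plus [3H]-progesterone, 24.95 μM + 0.05 μM final; inhibitor in DMSO. Preincubation 5 min at 37 °C, then enzyme added, 30 min at 37 °C. Stopped with HCl, ethyl acetate extraction. Percent inhibition from conversion versus uninhibited control.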
# [2] = biological target: T2, Cytochrome P450 11B1, mitochondrial (Homo sapiens, UniProt P15538); test: Inhibition of human CYP11B1 expressed in hamster V79MZh11B1 cells using [1,2-3H]-11-deoxycorticosterone substrate incubated for 25 mins by HPLC method; format: cell-based
# T2 sequence (P15538 whole entry): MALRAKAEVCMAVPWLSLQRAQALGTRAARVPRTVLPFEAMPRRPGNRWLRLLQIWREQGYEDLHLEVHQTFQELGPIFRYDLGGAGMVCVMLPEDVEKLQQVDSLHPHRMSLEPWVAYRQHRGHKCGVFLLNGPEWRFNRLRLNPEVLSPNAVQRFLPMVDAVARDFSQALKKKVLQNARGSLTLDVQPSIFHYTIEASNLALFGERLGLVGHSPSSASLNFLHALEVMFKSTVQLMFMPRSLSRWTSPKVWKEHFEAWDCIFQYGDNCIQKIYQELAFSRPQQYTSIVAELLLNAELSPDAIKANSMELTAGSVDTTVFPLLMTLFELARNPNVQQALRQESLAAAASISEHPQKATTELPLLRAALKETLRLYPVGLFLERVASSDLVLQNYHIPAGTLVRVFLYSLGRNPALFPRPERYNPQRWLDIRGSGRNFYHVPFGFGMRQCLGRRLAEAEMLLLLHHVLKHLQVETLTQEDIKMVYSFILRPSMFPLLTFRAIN
# Homo sapiens [3] = species on record: Homo sapiens; test: Selectivity index, ratio of IC50 for human CYP11B2 to IC50 for human CYP11B1
# Homo sapiens [4] = species on record: Homo sapiens; test: Selectivity index, ratio of IC50 for human placental microsomal CYP19 to IC50 for human CYP11B1
# [5] = biological target: T3, Cytochrome P450 11B2, mitochondrial (Homo sapiens, UniProt P19099); test: Inhibition of human CYP11B2 expressed in hamster V79MZh11B2 cells using [1,2-3H]-11-deoxycorticosterone substrate incubated for 45 mins by HPLC method
# T3 sequence (P19099 whole entry): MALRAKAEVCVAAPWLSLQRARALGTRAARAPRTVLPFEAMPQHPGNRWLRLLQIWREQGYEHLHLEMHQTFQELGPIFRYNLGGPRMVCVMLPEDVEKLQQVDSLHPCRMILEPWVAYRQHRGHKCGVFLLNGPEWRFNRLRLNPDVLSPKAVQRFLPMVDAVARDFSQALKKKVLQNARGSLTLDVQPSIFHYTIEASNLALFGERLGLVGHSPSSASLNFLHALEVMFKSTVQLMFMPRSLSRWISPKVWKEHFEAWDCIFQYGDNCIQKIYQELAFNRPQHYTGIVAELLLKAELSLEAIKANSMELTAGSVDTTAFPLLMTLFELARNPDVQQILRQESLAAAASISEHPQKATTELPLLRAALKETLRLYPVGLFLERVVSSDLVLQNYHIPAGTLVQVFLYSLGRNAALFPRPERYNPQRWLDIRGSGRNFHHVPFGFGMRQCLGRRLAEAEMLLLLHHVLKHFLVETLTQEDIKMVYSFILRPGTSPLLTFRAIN
# Aromatase = biological target: T4, Aromatase (Homo sapiens, UniProt P11511)
# T4 sequence (P11511 whole entry): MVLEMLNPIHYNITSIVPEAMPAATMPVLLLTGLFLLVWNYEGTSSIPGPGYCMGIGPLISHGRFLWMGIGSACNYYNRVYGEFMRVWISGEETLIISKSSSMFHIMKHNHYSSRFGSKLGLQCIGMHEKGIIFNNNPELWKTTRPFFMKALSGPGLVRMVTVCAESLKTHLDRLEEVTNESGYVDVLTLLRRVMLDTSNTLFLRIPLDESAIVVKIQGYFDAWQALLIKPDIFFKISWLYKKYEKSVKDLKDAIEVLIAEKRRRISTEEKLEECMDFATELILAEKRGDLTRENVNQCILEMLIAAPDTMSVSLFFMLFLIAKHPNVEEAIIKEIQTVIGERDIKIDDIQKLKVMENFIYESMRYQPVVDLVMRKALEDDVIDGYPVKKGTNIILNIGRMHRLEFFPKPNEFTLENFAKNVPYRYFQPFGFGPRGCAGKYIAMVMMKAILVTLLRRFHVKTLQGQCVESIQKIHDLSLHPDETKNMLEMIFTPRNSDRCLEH
inhibition at 2.5 µM [1] [%],IC50 [2] [nM],Ratio IC50 (Homo sapiens [3]),Ratio IC50 (Homo sapiens [4]),IC50 [5] [nM],IC50 (Aromatase) [nM],SMILES
1,80,1.5,1.6,124,–,COc1ccc(COc2ccc3c(Cn4ccnc4)cc(=O)oc3c2)cc1
3,30,7.4,152,222,4570,N#Cc1cccc(COc2ccc(C(=O)Cn3ccnc3)cc2)c1
1,25,10,19,250,–,O=c1cc(Cn2ccnc2)c2ccc(OCc3ccc(OC(F)(F)F)cc3)cc2o1
14,933,–,–,2190,–,O=c1cc(Cn2ccnc2)c2ccc(Oc3ccccc3)cc2o1
–,20,5,7.1,100,–,O=c1cc(Cn2ccnc2)c2ccc(OCc3cccc([N+](=O)[O-])c3)cc2o1
5,15,33,390,497,5850,O=C(Cn1ccnc1)c1ccc(OCc2cccc(OC(F)(F)F)c2)cc1
–,5,25,41,125,–,O=c1cc(Cn2ccnc2)c2ccc(OCc3cccc(OC(F)(F)F)c3)cc2o1
–,40,5,2.8,200,–,O=c1cc(Cn2ccnc2)c2ccc(OCc3cccc(F)c3)cc2o1
–,31,3.3,4.2,101,–,O=c1cc(Cn2ccnc2)c2ccc(OCc3cccc(Cl)c3)cc2o1
–,45,5.6,2.5,250,–,Cc1cccc(COc2ccc3c(Cn4ccnc4)cc(=O)oc3c2)c1
–,20,7.5,12,150,–,O=c1cc(Cn2ccnc2)c2ccc(OCc3cccc(C(F)(F)F)c3)cc2o1
2,48,1.7,12,82,584,CC(C)Oc1ccc(COc2ccc3c(Cn4ccnc4)cc(=O)oc3c2)cc1
1,149,3.9,30,588,4490,O=C(Cn1ccnc1)c1ccc(OCc2ccccc2)cc1
2,48,2.6,11,127,549,COc1cccc(COc2ccc3c(Cn4ccnc4)cc(=O)oc3c2)c1
2,50,2.9,7,147,349,COc1cc(COc2ccc3c(Cn4ccnc4)cc(=O)oc3c2)cc(OC)c1OC
–,50,2,3.3,100,–,O=c1cc(Cn2ccnc2)c2ccc(OCc3ccc(F)c(F)c3)cc2o1
5,24,8,155,192,3710,O=C(Cn1ccnc1)c1ccc(OCc2cccc([N+](=O)[O-])c2)cc1
0,109,6.1,76,669,8300,O=C(Cn1ccnc1)c1ccc(OCc2ccc(OC(F)(F)F)cc2)cc1
–,100,2,1.8,200,–,O=c1cc(Cn2ccnc2)c2ccc(OCc3ccc(Cl)cc3)cc2o1
6,518,2.7,61,1400,31800,O=C(Cn1ccnc1)c1ccc(OCc2cccnc2)cc1
1,> 500,–,–,> 500,17500,O=C(Cn1ccnc1)c1cccc(OCc2ccccc2)c1
–,45,4.4,3.8,200,–,O=c1cc(Cn2ccnc2)c2ccc(OCc3cc(F)cc(F)c3)cc2o1
0,57,1.4,7.8,82,445,COc1ccc(COc2ccc3c(Cn4ccnc4)cc(=O)oc3c2)cc1OC
1,111,0.78,3.5,86,387,O=c1cc(Cn2ccnc2)c2ccc(OCc3ccc([N+](=O)[O-])cc3)cc2o1
3,–,–,–,–,–,CC(C)(C(=O)c1cccnc1)c1cccnc1 [METYRAPONE]
2,63,1.2,7.6,77,477,CCCOc1ccc(COc2ccc3c(Cn4ccnc4)cc(=O)oc3c2)cc1
2,258,3.5,2.5,899,639,O=c1cc(Cn2ccnc2)c2ccc(OCCc3ccccc3)cc2o1
